Legend:
Homo sapiens = species: Homo sapiens; test: Selectivity index, ratio of T-type calcium channel Cav3.1 to N-type calcium channel at 10 uM
[1] = target: T1, Voltage-dependent T-type calcium channel subunit alpha-1G (Homo sapiens, UniProt O43497); test: Inhibition of T-type calcium channel Cav3.1 expressed in HEK293 cells co-expressing alpha1G subunit at 10 uM by whole-cell patch clamp method; format: cell-based
Outline: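 α1G T-type channel expressed in HEK293 cells, whole-cell patch clamp. Percent inhibition of α1G currents at a single test concentration, given as mean ± SE from n ≥ 4 repeats. IC50 is the molar concentration giving 50% current inhibition, obtained by fitting raw data to dose–response curves.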

[2] = target: Voltage-dependent T-type calcium channel subunit alpha-1H (Homo sapiens) (UniProt O95180); test: Inhibition of T-type calcium channel Cav3.2 expressed in Xenopus oocytes coexpressing alpha-1H subunit at 100 uM by two-electrode voltage clamp method
[3] = target: Voltage-dependent N-type calcium channel subunit alpha-1B (Homo sapiens) (UniProt Q00975); test: Inhibition of N-type calcium channel expressed in HEK293 cells co-expressing Alpha-1B subunit at 10 uM; format: cell-based
Outline: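 N-type α1B channel expressed in HEK293 cells. Percent current inhibition at a single test concentration, reported as mean ± SE from n ≥ 4 repeated measurements. Inhibition below 1% was recorded as no blocking.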

[4] = target: T1, Voltage-dependent T-type calcium channel subunit alpha-1G; test: Inhibition of T-type calcium channel Cav3.1 expressed in HEK293 cells co-expressing alpha1G subunit by whole-cell patch clamp method; format: cell-based

Chain of Voltage-dependent N-type calcium channel subunit alpha-1B (Homo sapiens) (Q00975 whole entry, looked up): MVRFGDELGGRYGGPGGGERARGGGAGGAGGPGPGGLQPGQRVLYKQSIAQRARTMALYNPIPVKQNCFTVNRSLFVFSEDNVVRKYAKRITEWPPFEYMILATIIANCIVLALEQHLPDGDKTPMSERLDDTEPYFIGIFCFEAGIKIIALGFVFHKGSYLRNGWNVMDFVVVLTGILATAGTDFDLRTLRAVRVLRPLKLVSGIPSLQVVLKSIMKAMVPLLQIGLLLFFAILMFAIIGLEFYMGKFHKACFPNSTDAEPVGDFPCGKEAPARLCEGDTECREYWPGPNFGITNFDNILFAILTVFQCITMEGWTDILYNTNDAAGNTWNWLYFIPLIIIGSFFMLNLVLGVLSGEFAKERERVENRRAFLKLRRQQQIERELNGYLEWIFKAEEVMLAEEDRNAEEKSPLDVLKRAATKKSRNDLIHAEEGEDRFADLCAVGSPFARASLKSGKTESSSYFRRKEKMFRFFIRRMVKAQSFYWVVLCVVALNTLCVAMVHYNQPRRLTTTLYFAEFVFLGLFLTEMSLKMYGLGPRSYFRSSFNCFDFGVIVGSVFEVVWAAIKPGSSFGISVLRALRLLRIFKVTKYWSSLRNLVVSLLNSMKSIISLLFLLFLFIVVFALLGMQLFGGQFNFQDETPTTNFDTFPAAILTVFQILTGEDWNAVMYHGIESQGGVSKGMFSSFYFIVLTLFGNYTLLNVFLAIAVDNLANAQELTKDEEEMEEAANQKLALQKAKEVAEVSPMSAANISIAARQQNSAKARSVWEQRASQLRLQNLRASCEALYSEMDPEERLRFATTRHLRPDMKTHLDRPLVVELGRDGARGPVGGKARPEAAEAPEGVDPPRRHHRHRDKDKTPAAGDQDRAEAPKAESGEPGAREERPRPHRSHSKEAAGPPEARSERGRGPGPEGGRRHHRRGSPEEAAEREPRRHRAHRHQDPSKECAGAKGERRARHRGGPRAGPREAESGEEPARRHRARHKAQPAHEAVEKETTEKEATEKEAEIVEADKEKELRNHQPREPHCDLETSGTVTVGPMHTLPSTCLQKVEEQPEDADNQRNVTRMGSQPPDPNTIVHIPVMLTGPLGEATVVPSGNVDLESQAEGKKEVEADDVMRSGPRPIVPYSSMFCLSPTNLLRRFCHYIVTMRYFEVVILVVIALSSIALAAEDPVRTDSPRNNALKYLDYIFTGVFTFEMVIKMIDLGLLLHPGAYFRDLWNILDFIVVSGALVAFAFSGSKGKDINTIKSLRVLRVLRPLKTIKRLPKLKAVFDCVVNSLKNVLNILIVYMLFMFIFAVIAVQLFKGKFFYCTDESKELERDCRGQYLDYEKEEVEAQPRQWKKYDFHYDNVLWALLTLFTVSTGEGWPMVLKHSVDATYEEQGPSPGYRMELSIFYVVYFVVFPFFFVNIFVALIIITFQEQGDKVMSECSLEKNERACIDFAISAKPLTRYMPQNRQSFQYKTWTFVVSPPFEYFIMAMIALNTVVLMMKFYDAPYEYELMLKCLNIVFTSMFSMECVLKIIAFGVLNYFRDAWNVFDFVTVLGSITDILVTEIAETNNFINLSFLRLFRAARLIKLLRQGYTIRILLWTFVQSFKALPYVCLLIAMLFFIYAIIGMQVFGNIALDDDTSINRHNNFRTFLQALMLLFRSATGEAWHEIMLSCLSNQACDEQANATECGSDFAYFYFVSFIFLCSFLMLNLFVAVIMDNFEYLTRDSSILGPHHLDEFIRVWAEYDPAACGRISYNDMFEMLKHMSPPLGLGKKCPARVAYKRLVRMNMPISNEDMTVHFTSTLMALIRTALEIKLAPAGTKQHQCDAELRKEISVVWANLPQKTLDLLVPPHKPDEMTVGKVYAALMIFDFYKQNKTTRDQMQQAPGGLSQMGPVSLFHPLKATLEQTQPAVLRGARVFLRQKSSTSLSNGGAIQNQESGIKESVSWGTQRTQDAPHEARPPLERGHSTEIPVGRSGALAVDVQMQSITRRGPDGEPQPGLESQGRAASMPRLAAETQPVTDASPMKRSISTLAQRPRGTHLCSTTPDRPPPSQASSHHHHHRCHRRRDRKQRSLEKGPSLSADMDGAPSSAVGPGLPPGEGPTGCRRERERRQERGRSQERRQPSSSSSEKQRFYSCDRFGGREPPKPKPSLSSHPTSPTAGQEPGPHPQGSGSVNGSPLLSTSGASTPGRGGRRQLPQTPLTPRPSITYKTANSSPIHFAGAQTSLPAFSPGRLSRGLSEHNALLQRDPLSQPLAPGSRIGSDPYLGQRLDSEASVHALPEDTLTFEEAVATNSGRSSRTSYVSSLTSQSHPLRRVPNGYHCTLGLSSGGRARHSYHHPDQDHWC
Chain of Voltage-dependent T-type calcium channel subunit alpha-1H (Homo sapiens) (O95180 whole entry): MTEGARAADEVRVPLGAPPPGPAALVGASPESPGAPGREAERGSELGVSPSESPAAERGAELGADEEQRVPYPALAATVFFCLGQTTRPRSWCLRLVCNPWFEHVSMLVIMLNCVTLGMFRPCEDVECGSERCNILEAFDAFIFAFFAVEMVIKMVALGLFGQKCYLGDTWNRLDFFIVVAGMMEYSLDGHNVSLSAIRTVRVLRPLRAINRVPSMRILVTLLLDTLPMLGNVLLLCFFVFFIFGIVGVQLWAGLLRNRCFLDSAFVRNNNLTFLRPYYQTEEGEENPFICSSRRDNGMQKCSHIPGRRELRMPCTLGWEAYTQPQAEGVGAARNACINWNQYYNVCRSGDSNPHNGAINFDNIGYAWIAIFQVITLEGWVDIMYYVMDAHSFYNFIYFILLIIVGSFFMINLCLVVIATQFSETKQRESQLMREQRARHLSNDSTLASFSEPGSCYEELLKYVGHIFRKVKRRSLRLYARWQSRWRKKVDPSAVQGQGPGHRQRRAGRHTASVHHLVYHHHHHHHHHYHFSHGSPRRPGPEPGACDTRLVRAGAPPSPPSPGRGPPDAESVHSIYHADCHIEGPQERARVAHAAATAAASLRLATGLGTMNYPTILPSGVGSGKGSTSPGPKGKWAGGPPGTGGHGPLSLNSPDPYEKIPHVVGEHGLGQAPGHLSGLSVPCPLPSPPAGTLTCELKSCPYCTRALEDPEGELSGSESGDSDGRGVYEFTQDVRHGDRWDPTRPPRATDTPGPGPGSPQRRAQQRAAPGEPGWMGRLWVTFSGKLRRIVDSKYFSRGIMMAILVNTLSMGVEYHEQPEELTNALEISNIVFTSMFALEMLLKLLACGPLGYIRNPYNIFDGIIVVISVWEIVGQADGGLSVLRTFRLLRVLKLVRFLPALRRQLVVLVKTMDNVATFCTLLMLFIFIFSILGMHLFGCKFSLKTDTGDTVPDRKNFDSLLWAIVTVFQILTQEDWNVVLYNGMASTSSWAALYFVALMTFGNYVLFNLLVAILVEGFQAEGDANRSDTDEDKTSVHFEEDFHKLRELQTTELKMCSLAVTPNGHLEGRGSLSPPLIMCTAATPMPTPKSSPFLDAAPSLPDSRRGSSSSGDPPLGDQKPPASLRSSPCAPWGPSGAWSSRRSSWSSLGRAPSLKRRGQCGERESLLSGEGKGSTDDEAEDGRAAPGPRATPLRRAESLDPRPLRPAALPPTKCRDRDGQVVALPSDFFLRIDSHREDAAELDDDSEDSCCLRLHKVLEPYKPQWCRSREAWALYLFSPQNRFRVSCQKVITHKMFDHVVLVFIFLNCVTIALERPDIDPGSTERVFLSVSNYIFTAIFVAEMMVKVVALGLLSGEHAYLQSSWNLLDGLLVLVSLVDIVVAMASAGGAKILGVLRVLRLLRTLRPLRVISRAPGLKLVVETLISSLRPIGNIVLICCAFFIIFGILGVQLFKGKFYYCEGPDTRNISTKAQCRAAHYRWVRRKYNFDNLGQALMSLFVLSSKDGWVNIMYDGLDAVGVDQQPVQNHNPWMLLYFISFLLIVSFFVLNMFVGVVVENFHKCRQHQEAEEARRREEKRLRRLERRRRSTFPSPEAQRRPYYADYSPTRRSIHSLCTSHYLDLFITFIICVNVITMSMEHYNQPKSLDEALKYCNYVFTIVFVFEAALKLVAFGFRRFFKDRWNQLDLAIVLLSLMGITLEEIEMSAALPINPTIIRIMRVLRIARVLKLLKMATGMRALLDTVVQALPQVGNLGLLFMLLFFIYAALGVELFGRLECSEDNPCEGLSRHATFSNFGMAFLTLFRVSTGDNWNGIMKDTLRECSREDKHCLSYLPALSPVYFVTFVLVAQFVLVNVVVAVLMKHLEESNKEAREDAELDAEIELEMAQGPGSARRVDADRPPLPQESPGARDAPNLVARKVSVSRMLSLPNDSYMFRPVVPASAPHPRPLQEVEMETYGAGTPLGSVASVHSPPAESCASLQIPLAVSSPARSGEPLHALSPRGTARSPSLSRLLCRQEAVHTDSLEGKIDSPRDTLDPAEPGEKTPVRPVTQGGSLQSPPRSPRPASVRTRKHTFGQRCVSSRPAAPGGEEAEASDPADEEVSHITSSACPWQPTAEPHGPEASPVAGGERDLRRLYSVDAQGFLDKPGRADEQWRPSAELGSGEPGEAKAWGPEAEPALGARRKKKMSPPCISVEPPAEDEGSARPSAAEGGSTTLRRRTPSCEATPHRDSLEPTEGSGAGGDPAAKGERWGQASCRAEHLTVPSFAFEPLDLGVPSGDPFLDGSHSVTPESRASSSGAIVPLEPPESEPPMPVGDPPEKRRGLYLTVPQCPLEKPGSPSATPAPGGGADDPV

Row | SMILES | Ratio (Homo sapiens) | inhibition [1] [%] | inhibition [2] [%] | inhibition [3] [%] | IC50 [4] [µM]
1 | COC(=O)CC1c2ccccc2N=C(N(C)CCCCCN2CCCC2)N1c1ccc(-c2ccccc2)cc1 (stereo unspecified) | 2.6 | 94.9 | 88 | 36.5 | 0.34
2 | CN(CCCCCN1CCCC1)C1=Nc2ccccc2C(CC(=O)NCc2ccccc2)N1c1ccccc1 (stereo unspecified) | 1.5 | 68.1 | 82.7 | 46.3 | 4.2
3 | COC(=O)CC1c2ccccc2N=C(N(C)CCCCCN2CCCC2)N1c1ccccc1 (stereo unspecified) | 5.6 | 59.5 | 47.7 | 10.7 | 5.84
4 | NCCCCCNC1=Nc2ccccc2C(CC(=O)NCc2ccccc2)N1c1ccc(-c2ccccc2)cc1 (stereo unspecified) | 10.1 |  |  |  | 
5 | COC(=O)CC1c2ccccc2N=C(NCCCCCN)N1c1ccc(-c2ccccc2)cc1 (stereo unspecified) | > 100 |  |  |  | 
6 | CN(CCCCCN1CCCC1)C1=Nc2ccccc2C(CC(=O)NCc2ccccc2)N1c1ccc(-c2ccccc2)cc1 (stereo unspecified) | 7.5 | 88.1 | 95.5 | 11.7 | 
